High-throughput results as filed in PubChem.
A1 inh = caspase 3/7 activation in MEF A1-2A-BIM cells, primary screen, A1 inhibitor project, cell-based, luminescence, HTS | Caspase-Glo 3/7 luminescence, 3 h; percent of clofoctol response, vehicle zero | caspase activation, % (test concentration not listed) | hit rate 0.066% among 330,000 | AID 2462, 2010;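 active = over half of replicate activation scores above 10%, or exactly half above 10 with the replicate mean above 10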
KLF5 inhibitor = KLF5 expression inhibitors, primary screen, DLD-1 cells, luminescence; inhibition, % at 5 µM; hit rate 0.23% among 290,000; AID 1700, 2009; DLD-1 KLF5 promoter-luciferase reporter;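 active = inhibition above a per-plate limit of that plate's mean compound inhibition plus 3 SD, cut at about 60% in these data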;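 also: higher means less KLF5 promoter-driven luciferase light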
HIF activator = HIF pathway transcriptional activators, primary screen, cell-based, U2OS HRE-luciferase, luminescence; U2OS HRE-luciferase reporter; normalized: DMSO 0%, desferrioxamine 100%; AID 1910, 2009; hit rate 0.32% among 300,000; activation, % at 7.5 µM (by protocol);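 active = mean activation of at least 10% of the iron chelator positive control signal, with at least half of replicates also reaching 10%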
T cruzi repl = inhibitors of intracellular T. cruzi growth, primary screen, luminescence, NIH3T3 host cells | T. cruzi beta-gal in NIH3T3, 90 h | inhibition, % (no concentration beside the values) | hit rate 1.4% among 300,000;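 active = mean inhibition across valid replicates above about 55%, limit read from the data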;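 also: signal also drops with host cell toxicity which is not excluded here; higher percent means less beta-gal luminescence so fewer parasites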
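System – NIH/3T3 host cells with β-galactosidase reporter T. cruzi · Doses – single 50 nL compound addition per well in DMSO · Reagent – 5000 T. cruzi trypomastigotes/well · Medium – Low-serum DMEM with 2% FBS · Timing – ≥90 h infection period, 3 h prior cell attachment · Evaluation – parasite load inhibition, % · Technique – GalScreen luminescence, 60 min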
Beta apoptosis = inhibitors of cytokine-induced beta cell apoptosis, primary screen, luminescence; INS-1E cytokine-induced death, ATP luminescence, 48 h; percent of positive-control rescue, neutral wells zero; protection from apoptosis, % (concentration not given with the values); hit rate 0.8% among 300,000; AID 435005, 2010;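 active = Every replicate reaches about 75%, or at least half do and their mean reaches it too, limit read from the data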;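 also: higher means more ATP so stronger rescue from cytokine killing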
Large screens that a line does not name were inactive. Only some compounds are listed: those with a hit (about 2.3% of all), similar ones and a draw of the others.

Cc1ccc(N(CC(=O)NCc2ccco2)C(=O)CCC(=O)Nc2nccs2)cc1C	none
CC(C)=CCc1cc2c(=O)c3c(O)c4c(cc3oc2c(O)c1O)OC(C)C4(C)C (centres undefined)	T cruzi repl 67, Beta apoptosis 109 (no result: KLF5 inhibitor)
OCCNc1nc2ccccc2nc1NCCO	none
CCN1/C(=C/c2ccc3cc(C)ccc3[n+]2CC)Sc2ccc3sccc3c21	T cruzi repl 60, Beta apoptosis 140 (no result: KLF5 inhibitor)
COc1ccc(CCNC(=O)c2nnn(CC(=O)Nc3c(C)cc(C)cc3C)c2N)cc1OC	HIF activator 107 (no result: Beta apoptosis)
O=C(CN1CC[n+]2c(-c3ccccc3)csc21)c1ccc(Br)cc1	none
CCOC(=O)c1c(C)[nH]c(C(=O)OCC(=O)Nc2sccc2C(N)=O)c1C	none (no result: KLF5 inhibitor)
CN(c1ccc(C(=O)Nc2ccc(Cl)cn2)cc1)S(=O)(=O)c1ccccc1	none
COc1cnc(-c2ccccn2)nc1Sc1ccc(C)cc1	Beta apoptosis 91.5
COc1ccc2c(c1)c(CC(=O)Nc1ccc(C)cc1)c(C)n2C(=O)c1ccc(Cl)cc1	T cruzi repl 56.4
CCOC(=O)C(=O)NCC(c1cccs1)S(=O)(=O)c1ccc(F)cc1 (centres undefined)	none (no result: KLF5 inhibitor)
COc1ccc(N2CC(C(=O)NNC(=O)c3ccc(Br)cc3)CC2=O)c(OC)c1 (centres undefined)	none (no result: KLF5 inhibitor, Beta apoptosis)
COc1cc(CN2CCCCC2)ccc1OCc1ccccc1	T cruzi repl 82.1
O=C(NC1CCCC1)c1cc(=O)[nH]c2ccccc12	none
Cc1occc1C(=O)N/N=C/c1ccc2c(c1)OCO2	Beta apoptosis 76
O=C(N/N=C/c1cc([N+](=O)[O-])ccc1O)c1cccc2ccccc12	HIF activator 11, T cruzi repl 55, Beta apoptosis 102
Cc1cccc(N2CCN(C(=O)CCCn3c(=S)[nH]c4cc5c(cc4c3=O)OCO5)CC2)c1C	T cruzi repl 57.3 (no result: A1 inh)
COC(/C(=N/O)c1ccc(Cl)cc1)c1ccccc1 (centres undefined)	Beta apoptosis 100
CCCCCC[N+](C)(C)CCSSCC[N+](C)(C)CCCCCC	none
CC[C@@H](C)[C@H](CNC)NC[C@@H](Cc1cccc2ccccc12)NCCc1cccc(C(F)(F)F)c1	none
O=C(N[C@@H]1C[C@H]2CC[C@@H]1C2)c1ccco1	none
CCOc1cc(/C=C2\CCC/C(=C\c3cc(Cl)c(O)c(OCC)c3)C2=O)cc(Cl)c1O	Beta apoptosis 75
Cc1ccc(C[n+]2cccc(-c3ccccc3)c2)c(C)c1	T cruzi repl 72.1, Beta apoptosis 97.3
Cc1ccccc1OCCn1c(C)nc2ccccc21	Beta apoptosis 78
Cc1cc(C2=NNC(=Nc3ccccc3)SC2)c(C)n1C	none
O=C1C=C(c2cccs2)C[C@H](c2ccccc2)[C@H]1n1nnc([N+](=O)[O-])n1	Beta apoptosis 101.0
O=C(N/N=C/c1ccco1)c1cc(-c2ccccc2)nc2ccccc12	none
O=C(CCCn1c(=S)[nH]c2cc3c(cc2c1=O)OCO3)N1CCN(c2ccccc2)CC1	none
Oc1ccc(-c2cn3ccccc3n2)cc1	none
Oc1c(CN2CCOCC2)cc(COCc2ccccc2)c2cccnc12	A1 inh inconclusive, HIF activator 53.0, T cruzi repl 61.7, Beta apoptosis 97.6
Clc1cc(Br)ccc1OCCn1ccnc1	none
Cc1ccsc1C(=O)NN=C1CCCCCC1	none
CCN1CCN(Cc2cccc(Oc3ccccc3)c2)CC1	T cruzi repl 59.4
Oc1ccc(N=Nc2ccccc2-c2nn[nH]n2)c(O)c1	none (no result: Beta apoptosis)
O=C(CNCc1cccs1)Nc1ccc(OC(F)(F)F)cc1	none
N#Cc1cc2nc(O)c(O)nc2cc1[N+](=O)[O-]	none (no result: KLF5 inhibitor, HIF activator, T cruzi repl)
Cc1[nH]nc2nc(SCC(=O)NCCC3=CCCCC3)n(-c3ccc(Br)cc3)c(=N)c12	Beta apoptosis 93
CCN1CCN(Cc2cccc(Oc3ccc(Cl)cc3)c2)CC1	T cruzi repl inconclusive
COc1ccccc1-n1cnnc1SC(C)C(=O)NCC1CCCO1 (centres undefined)	none (no result: KLF5 inhibitor, HIF activator, T cruzi repl)
CC(=O)c1cccc(N=c2scc(-c3ccc(S(=O)(=O)N4CCOCC4)cc3)n2CCO)c1	Beta apoptosis 75
CCOC(=O)c1c(C)[nH]c(C(=O)CSc2nnc(-c3ccncc3)n2CC)c1C	none (no result: HIF activator)
O=C(CCc1ccccc1)NCc1ccc2c(c1)OCO2	none
N#C/C(C(N)=O)=C1/CCCN1Cc1ccccc1	none (no result: KLF5 inhibitor)
CNc1nc2cc([N+](=O)[O-])c([N+](=O)[O-])cc2nc1NC	Beta apoptosis 98
O=[N+]([O-])c1ccc(/C=C/C2=NN(c3ccccc3)C(c3ccco3)C2)o1 (centres undefined)	T cruzi repl 61.0 (no result: A1 inh, Beta apoptosis)
O=C(N/N=C/c1ccc(Cl)cc1Cl)c1cccc(N2CCCC2=O)c1	none
Cc1ccc(NC(=O)c2ccccc2NS(=O)(=O)c2ccc(Cl)s2)cc1	Beta apoptosis 76.6
CCOC(=O)c1cc(C#N)c(N2CCN(C)CC2)nc1-c1ccccc1	T cruzi repl 56.9
O=C(CSc1cccc[n+]1[O-])N1CCCCCC1	none
COC(=O)C1=C(C)N(C)C(=O)NC1c1cc(Cl)c(O)c(OC)c1 (centres undefined)	HIF activator 692 (no result: Beta apoptosis)
Oc1ccc(N2CCN(Cc3ccc(OCCCN4CCCCC4)cc3)CC2)cc1	T cruzi repl 69
CN1CCN(c2nc(-c3ccc(Br)cc3)nnc2-c2ccccc2)CC1	T cruzi repl 65
CC(C)OCCCn1c(=N)c(C(N)=S)cc2c(=O)n3ccccc3nc21	T cruzi repl 69 (no result: Beta apoptosis)
Cc1c(NC(=O)c2ccc(NS(=O)(=O)c3ccc(F)c(F)c3)cc2)c(=O)n(-c2ccccc2)n1C	none (no result: KLF5 inhibitor, HIF activator, T cruzi repl)
Cc1ccc(-n2ncc3c2CCCC3NC(=O)CCCN2CCCCC2=O)cc1C (centres undefined)	none
Fc1ccc(CNC(=S)NCc2cccc(Cl)c2)cc1	none
O=C(COc1ccc(F)cc1)Nc1cc(S(=O)(=O)N2CCCCC2)ccc1N1CCCCC1	T cruzi repl 55 (no result: KLF5 inhibitor)
CCOC(=O)/C=C/C(=O)OCC(=O)N1CCN(C(=O)c2ccco2)CC1	none
CCCC(C)NC(=O)CN1C(=O)NC2(CCc3ccccc32)C1=O (centres undefined)	HIF activator 40
CC1CCN(S(=O)(=O)c2cccc(C(=O)N3CCN(c4ccc(F)cc4)CC3)c2)CC1	none
Cc1ccc(/C=N/NC(=O)Cc2ccc(Cl)cc2)c(O)c1	A1 inh inconclusive, Beta apoptosis 83.4
Cc1ccc(C)c(S(=O)(=O)N2CCN(Cc3cc4c(cc3O)OCO4)CC2)c1	none (no result: KLF5 inhibitor, HIF activator, T cruzi repl)
O=[N+]([O-])c1ccc(Cl)cc1Sc1nc2ccccc2o1	none
CC1CCCN(C(=O)Cc2cn(Cc3cccc(Cl)c3)c3ccccc23)C1 (centres undefined)	T cruzi repl 55
N=c1ccn(Cc2ccc(Cl)cc2Cl)cc1	Beta apoptosis 103
